pIC50: −log10 of the molar value.
How the values were obtained:
[1] = Induction of HNO release per mol of compound in 0.6 mL MeOH and 0.2 mL of 1 M NaOH after 2 hr by gas chromatographic analysis; format: physicochemical
Procedure, shortened: (§1)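 HNO measured indirectly as N2O under anaerobic conditions: compound at 50 mM in 0.6 mL MeOH plus 0.2 mL 1 M NaOH; headspace (0.25 mL) injected at 2 and 24 h onto GC with thermal conductivity detector and Porapak Q column. % based on 2 mol HNO per mol N2O; mean of three experiments.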

[2] = Induction of HNO release per mol of compound in 0.6 mL MeOH and 0.2 mL of 1 M NaOH after 24 hr by gas chromatographic analysis; format: physicochemical; procedure, shortened: as §1
[3] = Induction of HNO release per mol of compound in 0.6 mL MeOH, 0.2 mL of 1 M NaOH and 100 mM glutathione after 2 hr by gas chromatographic analysis; format: physicochemical
Procedure, shortened: (§2)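 Compound 50 mM in MeOH-based solvent containing 100 mM glutathione and 250 mM NaOH (25 mM NaOH for some compounds); headspace N2O sampled at 2 and 24 h by GC with thermal conductivity detection. % HNO from 2 mol HNO per mol N2O; mean of three.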

[4] = Induction of HNO release per mol of compound in 0.6 mL MeOH, 0.2 mL of 1 M NaOH and 100 mM glutathione after 24 hr by gas chromatographic analysis; format: physicochemical; procedure, shortened: as §2
[5] = target: T1, Prostaglandin G/H synthase 1 (Ovis aries, UniProt P05979); assay: Inhibition of ovine COX-1
T1 sequence (P05979 whole entry): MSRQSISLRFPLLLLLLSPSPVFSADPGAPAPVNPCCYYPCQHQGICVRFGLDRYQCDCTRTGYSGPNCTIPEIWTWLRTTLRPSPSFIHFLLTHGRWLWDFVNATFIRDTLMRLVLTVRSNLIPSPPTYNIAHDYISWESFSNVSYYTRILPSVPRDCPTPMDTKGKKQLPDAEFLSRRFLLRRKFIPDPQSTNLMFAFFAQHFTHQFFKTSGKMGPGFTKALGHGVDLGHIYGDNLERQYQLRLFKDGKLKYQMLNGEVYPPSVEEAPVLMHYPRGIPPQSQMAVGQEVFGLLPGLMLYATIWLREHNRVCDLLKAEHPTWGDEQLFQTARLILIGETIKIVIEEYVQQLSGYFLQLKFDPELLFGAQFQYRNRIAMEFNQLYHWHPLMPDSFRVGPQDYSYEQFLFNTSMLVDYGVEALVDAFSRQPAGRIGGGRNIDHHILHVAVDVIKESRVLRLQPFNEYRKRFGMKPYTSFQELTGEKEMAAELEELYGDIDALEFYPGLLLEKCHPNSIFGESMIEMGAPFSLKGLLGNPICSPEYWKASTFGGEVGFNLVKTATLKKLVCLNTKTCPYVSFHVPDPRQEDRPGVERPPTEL

Rattus norvegicus [6] = assay: Antiinflammatory activity in po dosed Sprague-Dawley rat assessed as inhibition of carrageenam-induced paw edema administered 1 hr before carrageenan challenge measured after 3 hrs by Plethysmometer; format: functional; settings: read-out: ID50 (the source's name)
Procedure, shortened: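 Male Sprague-Dawley rats (160-180 g), three per group; compounds suspended in water with 1% methyl cellulose given orally at no fewer than three doses (2.8-112 mg/kg range) 1 h before subplantar injection of 0.05 mL 1% carrageenan in 0.9% NaCl into right hind paw. Vehicle-only controls. Paw volume measured by plethysmometer at 0 and 3 h; ID50 from dose-response curve.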

Rattus norvegicus [7] = assay: Ulcerogenic activity in 12 fasting Sprague-Dawley rat assessed as ulcer index at 80 umol/kg, po measured after 6 hrs by magnifier lenses; format: toxicity, organism-based; settings: in vivo
Procedure, shortened: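 Rats fasted (water allowed) 12 h, then given 80 μmol/kg orally suspended in 1.7 mL 1% methylcellulose; vehicle controls. After 6 h, CO2 euthanasia; stomachs opened along greater curvature, rinsed, ulcers counted and measured with magnifier lenses. UI = summed ulcer length (mm) per stomach averaged over n = 3 per group.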

[8] = Chemical stability of the compound in phosphate buffered saline of pH 7.4 assessed as NO release at 50 uM after 1.5 hr by Griess assay; settings: buffer, pH 7.4, 1.5 h
[9] = Induction of HNO release per mol of compound in 0.6 mL MeOH and 0.2 mL of 700 mM Tris buffer solution after 2 hr by gas chromatographic analysis
[10] = Induction of HNO release per mol of compound in 0.6 mL MeOH and 0.2 mL of 700 mM Tris buffer solution after 24 hr by gas chromatographic analysis
[11] = Chemical stability of the compound in phosphate buffered containg rat serum of pH 7.4 assessed as NO release at 50 uM after 1.5 hr by Griess assay; settings: pH 7.4, 1.5 h
Rattus norvegicus [12] = assay: Antiinflammatory activity in Sprague-Dawley rat assessed as inhibition of carrageenam-induced paw edema at 100 mg/kg, po administered 1 hr before carrageenan challenge measured after 3 hrs by Plethysmometer; format: functional
Procedure, shortened: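 Male Sprague-Dawley rats (160-180 g), three per group, received the test compound orally as a suspension in water with 1% methyl cellulose. One hour later, 0.05 mL of 1% carrageenan in 0.9% NaCl was injected subcutaneously into the right hind paw plantar skin. Controls received vehicle alone. Paw volume was read at 0 and 3 h, and % inhibition was reported with SEM (n = 3).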

Rattus norvegicus [13] = assay: Antiinflammatory activity in Sprague-Dawley rat assessed as inhibition of carrageenam-induced paw edema at 327 umol/kg, po administered 1 hr before carrageenan challenge measured after 3 hrs by Plethysmometer; format: functional
Procedure, shortened: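 Male Sprague-Dawley rats (160-180 g), three per group. Test agent was suspended in water with 1% methylcellulose and given orally 1 h before 0.05 mL 1% carrageenan in 0.9% NaCl was injected subcutaneously under the plantar skin of the right hind paw. Controls received vehicle only. Paw volume was measured at 0 and 3 h by plethysmometer. Result is % inhibition of inflammation, n = 3, with SEM.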

Compound	Activity [1]	Activity [2]	Activity [3]	Activity [4]	pIC50 [5]	ED50 (Rattus norvegicus [6])	UI (Rattus norvegicus [7])	Activity [8]	Activity [9]	Activity [10]	Activity [11]	inhibition in vivo at 100 mg/kg (Rattus norvegicus [12])	inhibition in vivo at 327 µmol/kg (Rattus norvegicus [13])
COc1ccc2c(c1)c(CC(=O)OCCS(=O)(=O)NO)c(C)n2C(=O)c1ccc(Cl)cc1	20%	1%	1%	1%	4.11	19.1 µmol/kg	0	44.5%	0%	0%	3.2%		
COc1ccc2cc([C@H](C)C(=O)OCCS(=O)(=O)NO)ccc2c1	24%	23%	2%	4%	5.35	11.8 µmol/kg		52.9%	0%	0%	1.3%		
O=C(Cc1ccccc1)OCCS(=O)(=O)NO	23%	21%	0%	7%	< 4.00			54.3%	0%	0%	4.8%	12.4%	
CC(C)Cc1ccc(C(C)C(=O)OCCS(=O)(=O)NO)cc1 (configuration not stated)	25%	24%	0%	7%	5.96			46.3%	0%	0%	2.1%		79.5%
CONS(=O)(=O)CCOC(=O)C(C)c1ccc(CC(C)C)cc1 (configuration not stated)	0%	0%	0%	0%	4.84			4.3%	0%	0%	0.9%		78.9%
CCS(=O)(=O)NO [ETHANESULFONYLHYDROXAMIC ACID]	24%	7%	0%	0%	< 4.00			54.5%	0%	0%	1.4%		
COc1ccc2c(c1)c(CC(=O)O)c(C)n2C(=O)c1ccc(Cl)cc1 [INDOMETHACIN]							64.5						
COc1ccc2cc([C@H](C)C(=O)O)ccc2c1 [NAPROXEN]						29.7 µmol/kg							

Reference: ChEMBL document CHEMBL1687885, “Ethanesulfohydroxamic acid ester prodrugs of nonsteroidal anti-inflammatory drugs (NSAIDs): synthesis, nitric oxide and nitroxyl release, cyclooxygenase inhibition, anti-inflammatory, and ulcerogenicity index studies” (J Med Chem, 2011)
